pIC50: −log10 of the molar value. Active and inactive are the calls of the source. No cut-off for these calls is given here.
Species on record: Canis familiaris
Assay: PAF-antagonist activity in dog platelets by PAF-binding assay; No significant inhibition at 1000 nM
Type: functional, Canis lupus familiaris
Settings: not given

Structure (SMILES)	IC50
Cc1nnc2n1-c1cc(C#CCN3C(=O)c4ccccc4C3=O)ccc1C(c1ccccc1F)=NC2	Not Active

Test system: Cavia porcellus
Assay: Inhibition of PAF-induced bronchoconstriction in the guinea pig after administration (1 mg/kg) intravenously at two-hourpretreatment time
Type: functional
Settings: not given

Structure (SMILES)	Inhibition [%]
CCc1nnc2n1-c1ccc(C#CCN3C(=O)c4ccccc4C3=O)cc1C(c1ccccc1F)=NC2	30

Test system: Cavia porcellus
Assay: Inhibitory activity at 0.03 mg/kg was determined against PAF-induced bronchoconstriction in guinea pig
Type: functional
Settings: not given
Summary of the method: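 Duration-of-action test: single 0.03 mg/kg oral dose given 24 h before iv PAF challenge (1 µg/kg) in ventilated, paralysed guinea pigs. Percent inhibition of the tracheal pressure rise versus vehicle controls. Values are means ± SEM.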

Structure (SMILES)	inhibition in vivo at 0.03 mg/kg [%]
Cc1nnc2n1-c1sc(C#CCn3c4c(c5ccccc53)CCCCC4)cc1C(c1ccccc1Cl)=NC2	8
Cc1nnc2n1-c1sc(C#CCN3Cc4cccc5cccc(c45)C3=O)cc1C(c1ccccc1Cl)=NC2	60
Cc1nnc2n1-c1sc(C#CCn3c(=O)c4ccccc4c4ccccc43)cc1C(c1ccccc1Cl)=NC2	75
Cc1nnc2n1-c1sc(C#CCN3C(=O)Cn4ccc5c(Cl)ccc3c54)cc1C(c1ccccc1Cl)=NC2	0
Cc1nnc2n1-c1sc(C#CCn3c4c(c5ccccc53)CCCC4)cc1C(c1ccccc1Cl)=NC2	75

Test system: Cavia porcellus
Assay: Inhibition of PAF-induced bronchoconstriction in the guinea pig after intravenous administration after one-minute pretreatment time; No significant inhibition at 1 mg/kg
Type: functional, organism-based
Design: dose 1 mg/kg
Settings: not given

Structure (SMILES)	ID50
Cc1nnc2n1-c1sc(C#CCn3c(=O)c4ccccc4c4ccccc43)cc1C(c1ccccc1Cl)NC2=O (configuration not stated)	inactive

Test system: Cavia porcellus
Assay: Compound was measured by using PAF-induced Bronchoconstriction assay in the guinea pig after administration orally after two-hour pretreatment time
Type: functional
Settings: po, read-out: ID50 (the source's name)
Summary of the method: (§1)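 Guinea pigs dosed orally with drug or vehicle 2 h before iv PAF challenge (1 µg/kg, maximal constrictory dose). Propranolol given 5 min before PAF, succinylcholine (1.2 mg/kg iv) to stop breathing, animals ventilated. Read-out is tracheal pressure change, averaged over 3 control and 3 treated animals.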

Structure (SMILES)	ED50 [mg/kg]
Cc1nnc2n1-c1sc(C#CCN3C(=O)CCc4ccccc43)cc1C(c1ccccc1Cl)=NC2	0.02

Test system: Cavia porcellus
Assay: Inhibition of PAF-induced bronchoconstriction in guinea pig after oral administration after two-hour pretreatment time
Type: functional
Settings: read-out: ID50 (the source's name)
Summary of the method: as §1

Structure (SMILES)	ED50 [mg/kg]
Cc1nnc2n1-c1sc(C#CCN3C(=O)COc4ccc(Cl)cc43)cc1C(c1ccccc1Cl)=NC2	0.05
Cc1nnc2n1-c1sc(C#CCn3c4c(c5cc(Cl)ccc53)CCCC4)cc1C(c1ccccc1Cl)=NC2	0.04
Cc1nnc2n1-c1sc(C#CCn3c4c(c5ccccc53)CCCCC4)cc1C(c1ccccc1Cl)=NC2	0.004
Cc1nnc2n1-c1sc(C#CCn3c4ccccc4c(=O)c4ccccc43)cc1C(c1ccccc1Cl)=NC2	0.02
COc1cc2c(cc1OC)C(=O)N(CC#Cc1cc3c(s1)-n1c(C)nnc1CN=C3c1ccccc1Cl)CC2	0.05
Cc1nnc2n1-c1sc(C#CCN3C(=O)CCc4cc(Cl)cc(Cl)c43)cc1C(c1ccccc1Cl)=NC2	0.02
Cc1nnc2n1-c1sc(C#CCn3c(=O)c4ccccc4c4ccccc43)cc1C(c1ccccc1Cl)=NC2O (configuration not stated)	0.07
Cc1nnc2n1-c1sc(C#CCN3C(=O)COc4ccccc43)cc1C(c1ccccc1Cl)=NC2	0.02
Cc1nnc2n1-c1sc(C#CCN3CCc4ccccc4C3=O)cc1C(c1ccccc1Cl)=NC2	0.03
C=C=Cn1c(=O)n(CC#Cc2cc3c(s2)-n2c(C)nnc2CN=C3c2ccccc2Cl)c2ccccc21	0.03
Cc1nnc2n1-c1sc(CCC(=O)N3CCOCC3)cc1C(c1ccccc1Cl)=NC2 [APAFANT]	1.2
Cc1nnc2n1-c1sc(C#CCOc3cccnc3)cc1C(c1ccccc1Cl)=NC2	0.2
Cc1nnc2n1-c1ccc(C#CCN3C(=O)CSc4ccccc43)cc1C(c1ccccc1F)=NC2	0.3
Cc1nnc2n1-c1sc(C#CCn3ccc4ccccc4c3=O)cc1C(c1ccccc1Cl)=NC2	0.03
Cc1nnc2n1-c1ccc(C#CCN3C(=O)CCc4ccccc43)cc1C(c1ccccc1F)=N[C@H]2C	0.1
Cc1nnc2n1-c1sc(C#CCN3C(=O)CCc4ccc(Cl)cc43)cc1C(c1ccccc1Cl)=NC2	0.1
Cc1nnc2n1-c1sc(C#CCn3c(=O)c4ccccc4c4ccccc43)cc1C(c1ccccc1Cl)=NC2	0.01
Cc1nnc2n1-c1sc(C#CCn3c(=O)n(-c4ccccc4)c4ccccc43)cc1C(c1ccccc1Cl)=NC2	0.02
Cc1nnc2n1-c1sc(C#CCn3c(O)nc4ccccc43)cc1C(c1ccccc1Cl)=NC2	0.2
Cc1nnc2n1-c1sc(C#CCN3C(=O)c4cccc5cccc3c45)cc1C(c1ccccc1Cl)=NC2	0.04
Cc1nnc2n1-c1sc(C#CCC34CCCc5cccc(c53)NC4=O)cc1C(c1ccccc1Cl)=NC2 (configuration not stated)	0.3
Cc1nnc2n1-c1sc(C#CCN3C(=O)NCc4ccccc43)cc1C(c1ccccc1Cl)=NC2	0.05
Cc1nnc2n1-c1sc(C#CCn3c(=O)n(CCN(C)C)c(=O)c4ccccc43)cc1C(c1ccccc1Cl)=NC2	0.3
Cc1nnc2n1-c1sc(C#CCn3c(=O)c4cc(Cl)ccc4c4ccc(Cl)cc43)cc1C(c1ccccc1Cl)=NC2	0.03

Structure (SMILES)	ED50 [mg/kg]
Cc1nnc2n1-c1ccc(C#CCN3C(=O)c4ccccc4C3=O)cc1C(c1ccccc1F)=NC2	0.5
Cc1nnc2n1-c1sc(C#CCn3c(=O)n(C)c4ccccc43)cc1C(c1ccccc1Cl)=NC2	0.04
Cc1nnc2n1-c1sc(C#CCn3c4ccccc4c4ccccc43)cc1C(c1ccccc1Cl)=NC2	0.02
Cc1nnc2n1-c1sc(C#CCn3cnc4ccccc43)cc1C(c1ccccc1Cl)=NC2	0.1
Cc1nnc2n1-c1sc(C#CCOc3ccccc3)cc1C(c1ccccc1Cl)=NC2	0.1
Cc1nnc2n1-c1sc(C#CCn3c(=O)n(CCN(C)C)c4ccccc43)cc1C(c1ccccc1Cl)=NC2	0.2
Cc1nnc2n1-c1sc(C#CCn3c4c(c5cc(Cl)ccc53)CCCCC4)cc1C(c1ccccc1Cl)=NC2	0.3
Cc1nnc2n1-c1sc(C#CCN3C(=O)OCc4ccccc43)cc1C(c1ccccc1Cl)=NC2	0.08
Cc1nnc2n1-c1sc(C#CCN3C(=O)Cn4ccc5c(Cl)ccc3c54)cc1C(c1ccccc1Cl)=NC2	0.003
Cc1nnc2n1-c1ccc(C#CCCN3C(=O)c4ccccc4C3=O)cc1C(c1ccccc1F)=NC2	0.3
O=c1c2ccccc2c2ccccc2n1CC#Cc1cc2c(s1)-n1c(CO)nnc1CN=C2c1ccccc1Cl	0.3
Cc1nnc2n1-c1sc(C#CCn3c(=O)c4ccccc4c4ccccc43)cc1C(c1ccccc1Cl)=NC2C (configuration not stated)	0.03
Cc1nnc2n1-c1sc(C#CCn3ncc4ccccc43)cc1C(c1ccccc1Cl)=NC2	0.02
Cc1nnc2n1-c1sc(C#CCN3C(=O)COc4cc(F)ccc43)cc1C(c1ccccc1Cl)=NC2	0.02
Cc1nnc2n1-c1sc(C#CCn3c(=O)c4ccccc4c(=O)c4ccccc43)cc1C(c1ccccc1Cl)=NC2	0.03
Cc1nnc2n1-c1sc(C#CCn3c(=O)ccc4ccccc43)cc1C(c1ccccc1Cl)=NC2	0.02
Cc1nnc2n1-c1ccc(C#CCN3C(=O)c4cccc5cccc(c45)C3=O)cc1C(c1ccccc1Cl)=NC2	0.6
Cc1nnc2n1-c1sc(C#CCn3c(=O)c4ccccc4c4ccccc4c3=O)cc1C(c1ccccc1Cl)=NC2	0.02
Cc1nnc2n1-c1sc(C#CCn3c(=O)n(C)c(=O)c4ccccc43)cc1C(c1ccccc1Cl)=NC2	0.02
Cc1nnc2n1-c1sc(C#CCN3C(=O)CC(C)(C)c4ccccc43)cc1C(c1ccccc1Cl)=NC2	0.03
CCCCC/C(=C\C=C\C(=O)N[C@H](C)CCCc1cccnc1)c1ccc(OC)cc1	4
Cc1nnc2n1-c1ccc(C#CCN3C(=O)CCc4ccccc43)cc1C(c1ccccc1F)=NC2	0.4
Cc1nnc2n1-c1sc(C#CCN3C(=O)c4cccc5cccc(c45)C3=O)cc1C(c1ccccc1Cl)=NC2	0.03

Test system: Cavia porcellus
Assay: Inhibition of PAF-induced bronchoconstriction in guinea pig after oral administration after two-hour pretreatment time; No significant inhibition at 1 mg/kg
Type: functional, organism-based
Design: dose 1 mg/kg
Settings: not given

Structure (SMILES)	ID50
Cc1nnc2n1-c1sc(C#CCN3C(=O)CCc4ccccc43)cc1C(c1cc([N+](=O)[O-])ccc1Cl)=NC2	inactive
Cc1nnc2n1-c1sc(I)cc1C(c1cc([N+](=O)[O-])ccc1Cl)=NC2	inactive
Cc1nnc2n1-c1sc(I)cc1C(c1ccccc1Cl)=NC2C (configuration not stated)	inactive
Cc1nnc2n1-c1sc(C#CCn3c(=O)c4ccccc4c4ccccc43)cc1C(c1ccccc1Cl)NC2=O (configuration not stated)	inactive
Cc1nnc2n1-c1sc(I)cc1C(c1ccccc1Cl)=NC2	inactive

Molecular target: not listed separately
Assay: PAF-antagonist activity determined in dog platelets by PAF-binding assay
Settings: not given

Structure (SMILES)	pIC50
CCCCC/C(=C\C=C\C(=O)N[C@H](C)CCCc1cccnc1)c1ccc(OC)cc1	7.40

From ChEMBL document CHEMBL1125634, “Triazolobenzo- and triazolothienodiazepines as potent antagonists of platelet activating factor” (J Med Chem, 1991)
